Test results taken from article PMC7610887 (Journal of psychopharmacology (Oxford, England), 2019).
Where “and” joins values, the source holds several entries; their conditions need not be identical. Identical values can stand only once. Like-named read-outs stand apart in the source and are kept apart here.

Assays:
[1] = molecular target: hGluA4i AMPAR (Homo sapiens, UniProt P48058); assay: Intracellular Ca2+ influx assay; format: cell-based
In short: (§1)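 AMPA receptor flip isoforms expressed in HEK-293 cells: hGluA1i, hGluA3i, hGluA4i and rat GluA2i by lipofectamine transient transfection, and hGluA2i stably. All were Q-unedited in TM2. Cells were seeded on poly-D-lysine 2 days before assay and loaded with Fluo-4AM (2 μM final) for 60 min in the dark in HEPES buffer, pH 7.3. Test compound (1:3 serial dilution) was added with glutamate (100 μM final), and FLIPR fluorescence was read. Maximum response was scaled to LY404187 run on each plate.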

[2] = molecular target: Homomeric human GluA1 flip isoform (hGluA1i) (Homo sapiens, UniProt P42261); assay: Intracellular Ca2+ influx assay; format: cell-based; conditions: relative to positive control LY404187
In short: as §1

[3] = system: native neuronal AMPARs in rat cultured hippocampal neurons; assay: Native receptor electrophysiology in cultured hippocampal neurons; format: cell-based
In short: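 Hippocampi from embryonic rats were trypsinised (0.05%, 30 min, 37 °C), dissociated and grown in Neurobasal/B27 for 5-13 days. Whole-cell voltage clamp was held at -70 mV, with AMPA (30 μM) applied for 2 s every 30 s by fast perfusion, with test compound at 1 nM-10 μM. Charge transfer, desensitisation and deactivation were compared with AMPA alone by paired t-test.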

[4] = In vivo electrophysiology, dentate gyrus population spike; set-up: species or system rat; conditions: male, Lister hooded, rat, brain, iv
[5] = system: anaesthetised rats; assay: as above; set-up: species or system rat; conditions: 10 mg/kg i.v.; vehicle 70%
[6] = system: dog; assay: 4-week GLP safety assessment study, dog; format: in vivo
[7] = system: Male Wistar rats; assay: Passive avoidance, scopolamine-induced deficit; format: in vivo, rat
[8] = system: dog; assay: 7-day dose-range finding study, dog; format: in vivo; conditions: doses of up to 1,000 mg/kg
[9] = molecular target: rat GluA2i AMPAR (Rattus norvegicus, UniProt P19491); assay: Intracellular Ca2+ influx assay; format: cell-based
In short: as §1

[10] = system: Heteromeric hGluN1A/GluN2B NMDARs; assay: Ca2+ flux assay or whole-cell patch clamp, NMDAR; format: cell-based, human; conditions: Ca2+ flux assay or whole-cell patch clamp (data not shown)
In short: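 HEK-293 cells were transduced with hGluN1A and hGluN2B BacMam vectors in the presence of 500 μM ketamine, then plated on poly-D-lysine, still with 500 μM ketamine, for 24 h. In the Ca2+ flux format, cells were loaded with Fluo-4AM (2 μM final) for 60 min, washed, then given test compound (1:3 serial dilution) plus glutamate (100 μM final), with FLIPR fluorescence read-out.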

[11] = Maximal electroshock threshold; conditions: male, Lister Hooded, rat, brain, oral, 30 mg/kg
[12] = system: male Lister Hooded rats; assay: Maximal electroshock threshold
[13] = system: rats; assay: Novel object recognition; conditions: p.o.
[14] = Novel object recognition; conditions: rat, in vivo, 0.1 mg/kg, 0.1 mg/kg p.o. sub-chronic
[15] = molecular target: hGluA2i AMPAR (Homo sapiens, UniProt P42262); assay: Intracellular Ca2+ influx assay; format: cell-based
In short: as §1

[16] = Solubility; format: physicochemical
[17] = system: Human GluK2 receptors; assay: Ca2+ flux assay or whole-cell patch clamp, GluK2; format: cell-based; conditions: Ca2+ flux assay or whole-cell patch clamp (data not shown)
In short: (§2)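 Kainate receptors in HEK cells: hGluK1 (Q-unedited) by lipofectamine transient transfection, hGluK2 stably expressed. Cells were seeded 24 h before assay. In the Ca2+ flux format, cells were loaded with Fluo-4AM (2 μM final) for 60 min in the dark, washed, then given test compound (1:3 serial dilution) plus glutamate (100 μM final), with FLIPR fluorescence read-out.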

[18] = system: rat; assay: 4-week GLP safety assessment study, rat; format: in vivo
[19] = 4-week GLP safety assessment study, rat; format: in vivo; conditions: rat, plasma, po, 800 mg/kg
[20] = system: Homomeric hGluK1 kainate receptors; assay: Ca2+ flux assay or whole-cell patch clamp, GluK1; format: cell-based, human; conditions: Ca2+ flux assay or whole-cell patch clamp (data not shown)
In short: as §2

[21] = system: rat; assay: 7-day dose-range finding study, rat; format: in vivo; conditions: doses of up to 1,600 mg/kg, 7-day
[22] = 7-day dose-range finding study, rat; format: in vivo; conditions: rat, plasma, po, 1600 mg/kg
[23] = molecular target: hGluA3i AMPAR (Homo sapiens, UniProt P42263); assay: Intracellular Ca2+ influx assay; format: cell-based
In short: as §1

[24] = system: pregnane X receptor; assay: Pregnane X receptor activation; conditions: linked to a potential for drug-drug interactions
[25] = molecular target: hGluA2 AMPARs (Homo sapiens, UniProt P42262); assay: Recombinant receptor whole-cell electrophysiology; format: cell-based; conditions: 1 mM glutamate
In short: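 HEK cells stably expressing hGluA2 were plated on poly-D-lysine coverslips and used 1-2 days later. Perforated-patch whole-cell recording at -60 mV used 2-5 MΩ pipettes, NaCl/HEPES external solution (pH 7.35) and CsCl/EGTA internal solution (pH 7.3). Glutamate (1 mM) was applied by fast perfusion for 2 s every 30 s, with or without test compound. Responses were related to the current from 1 mM glutamate alone.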

[26] = system: male Lister Hooded rats; conditions: ref Ward et al., 2017, cited from earlier work
[27] = system: Male Wistar rats; conditions: p.o.; ref Ward et al., 2017; cited from earlier work
[28] = system: rats; conditions: p.o.; ref Ward et al., 2017; cited from earlier work
[29] = system: rats; assay: 6-week GLP Safety and Toxicity study of UoS12258, rat; format: in vivo
[30] = system: native neuronal AMPARs in rat cultured hippocampal neurons; conditions: rat primary hippocampal neurons; ref Ward et al., 2017; cited from earlier work
[31] = system: cynomolgus monkeys; assay: 6-week GLP Safety and Toxicity study of UoS12258, cynomolgus monkey; format: in vivo; conditions: 6-week GLP
[32] = as above; format: in vivo; conditions: cynomolgus monkey, in vivo, po
[33] = relative to positive control LY404187

Chain of hGluA2i AMPAR (P42262 25-883 isoform P42262-2 limits assumed): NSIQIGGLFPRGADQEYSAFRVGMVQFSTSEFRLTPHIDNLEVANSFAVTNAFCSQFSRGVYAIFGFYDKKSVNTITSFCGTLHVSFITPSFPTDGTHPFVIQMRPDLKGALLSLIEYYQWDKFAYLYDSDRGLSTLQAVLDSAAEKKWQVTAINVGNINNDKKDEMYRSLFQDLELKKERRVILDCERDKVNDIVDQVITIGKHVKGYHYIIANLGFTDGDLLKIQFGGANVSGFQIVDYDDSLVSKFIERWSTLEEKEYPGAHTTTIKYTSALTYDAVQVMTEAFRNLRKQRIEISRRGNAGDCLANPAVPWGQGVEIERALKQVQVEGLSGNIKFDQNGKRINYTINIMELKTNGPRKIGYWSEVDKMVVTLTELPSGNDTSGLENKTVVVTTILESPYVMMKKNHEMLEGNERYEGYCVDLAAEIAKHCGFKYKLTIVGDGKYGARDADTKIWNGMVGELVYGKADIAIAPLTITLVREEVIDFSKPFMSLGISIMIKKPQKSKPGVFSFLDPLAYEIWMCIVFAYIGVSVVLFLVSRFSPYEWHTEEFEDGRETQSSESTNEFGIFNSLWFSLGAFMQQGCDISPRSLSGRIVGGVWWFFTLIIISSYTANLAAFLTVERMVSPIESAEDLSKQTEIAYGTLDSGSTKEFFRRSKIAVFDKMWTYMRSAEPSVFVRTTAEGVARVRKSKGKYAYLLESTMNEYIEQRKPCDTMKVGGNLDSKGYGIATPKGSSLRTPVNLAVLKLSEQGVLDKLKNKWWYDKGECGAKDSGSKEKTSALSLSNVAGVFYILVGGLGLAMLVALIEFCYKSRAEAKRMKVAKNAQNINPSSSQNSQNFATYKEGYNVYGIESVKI
Chain of hGluA4i AMPAR (P48058 21-902): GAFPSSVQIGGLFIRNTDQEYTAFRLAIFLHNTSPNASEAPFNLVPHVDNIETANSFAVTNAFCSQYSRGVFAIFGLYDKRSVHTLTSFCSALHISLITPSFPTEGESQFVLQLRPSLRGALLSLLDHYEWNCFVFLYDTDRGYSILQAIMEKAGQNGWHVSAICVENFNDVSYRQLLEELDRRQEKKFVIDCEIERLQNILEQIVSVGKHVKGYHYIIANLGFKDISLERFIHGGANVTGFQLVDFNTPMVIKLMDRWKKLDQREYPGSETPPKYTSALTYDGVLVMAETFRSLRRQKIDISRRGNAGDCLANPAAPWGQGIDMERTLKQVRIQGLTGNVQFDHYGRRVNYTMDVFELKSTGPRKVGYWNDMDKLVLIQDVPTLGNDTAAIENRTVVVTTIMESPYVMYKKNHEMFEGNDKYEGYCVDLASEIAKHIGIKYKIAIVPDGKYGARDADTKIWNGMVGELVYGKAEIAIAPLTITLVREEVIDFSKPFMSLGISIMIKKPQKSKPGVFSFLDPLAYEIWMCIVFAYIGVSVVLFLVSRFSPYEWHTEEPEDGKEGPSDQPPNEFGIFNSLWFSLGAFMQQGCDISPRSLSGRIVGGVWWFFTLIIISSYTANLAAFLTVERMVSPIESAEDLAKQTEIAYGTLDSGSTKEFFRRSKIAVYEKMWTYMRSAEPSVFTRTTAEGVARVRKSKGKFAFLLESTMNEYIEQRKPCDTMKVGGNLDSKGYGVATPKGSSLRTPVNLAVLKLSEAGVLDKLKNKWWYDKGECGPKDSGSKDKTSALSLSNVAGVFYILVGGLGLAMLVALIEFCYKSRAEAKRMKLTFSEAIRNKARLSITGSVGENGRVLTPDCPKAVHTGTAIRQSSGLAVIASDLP
Chain of hGluA3i AMPAR (P42263 29-894 isoform P42263-2 limits assumed): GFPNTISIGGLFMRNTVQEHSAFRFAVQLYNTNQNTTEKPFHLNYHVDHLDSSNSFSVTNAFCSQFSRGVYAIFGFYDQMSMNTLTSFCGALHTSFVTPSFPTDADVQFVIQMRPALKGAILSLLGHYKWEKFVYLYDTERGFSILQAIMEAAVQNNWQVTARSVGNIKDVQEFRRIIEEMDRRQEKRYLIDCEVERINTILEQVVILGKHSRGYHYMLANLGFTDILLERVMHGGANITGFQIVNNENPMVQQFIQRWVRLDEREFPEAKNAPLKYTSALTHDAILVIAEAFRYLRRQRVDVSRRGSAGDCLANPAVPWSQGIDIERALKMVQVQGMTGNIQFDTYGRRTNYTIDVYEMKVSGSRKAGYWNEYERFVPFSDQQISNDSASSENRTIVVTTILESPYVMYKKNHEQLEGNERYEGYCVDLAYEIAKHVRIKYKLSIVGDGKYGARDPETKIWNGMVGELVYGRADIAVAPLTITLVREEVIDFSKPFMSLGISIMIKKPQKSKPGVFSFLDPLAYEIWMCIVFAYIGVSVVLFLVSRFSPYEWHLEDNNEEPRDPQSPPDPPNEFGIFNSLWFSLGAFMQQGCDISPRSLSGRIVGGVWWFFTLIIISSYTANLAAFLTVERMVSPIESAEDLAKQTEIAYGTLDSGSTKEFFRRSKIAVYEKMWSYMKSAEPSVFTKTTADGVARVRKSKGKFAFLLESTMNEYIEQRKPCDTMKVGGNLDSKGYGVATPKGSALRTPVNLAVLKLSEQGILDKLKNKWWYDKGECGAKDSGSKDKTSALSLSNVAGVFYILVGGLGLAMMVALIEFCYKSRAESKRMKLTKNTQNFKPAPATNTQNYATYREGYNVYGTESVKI
Chain of hGluA2 AMPARs (P42262 25-883 isoform P42262-2 limits assumed): as the sequence (P42262 25-883 isoform P42262-2 limits assumed) above
Chain of rat GluA2i AMPAR (P19491 22-883 isoform P19491-2 limits assumed): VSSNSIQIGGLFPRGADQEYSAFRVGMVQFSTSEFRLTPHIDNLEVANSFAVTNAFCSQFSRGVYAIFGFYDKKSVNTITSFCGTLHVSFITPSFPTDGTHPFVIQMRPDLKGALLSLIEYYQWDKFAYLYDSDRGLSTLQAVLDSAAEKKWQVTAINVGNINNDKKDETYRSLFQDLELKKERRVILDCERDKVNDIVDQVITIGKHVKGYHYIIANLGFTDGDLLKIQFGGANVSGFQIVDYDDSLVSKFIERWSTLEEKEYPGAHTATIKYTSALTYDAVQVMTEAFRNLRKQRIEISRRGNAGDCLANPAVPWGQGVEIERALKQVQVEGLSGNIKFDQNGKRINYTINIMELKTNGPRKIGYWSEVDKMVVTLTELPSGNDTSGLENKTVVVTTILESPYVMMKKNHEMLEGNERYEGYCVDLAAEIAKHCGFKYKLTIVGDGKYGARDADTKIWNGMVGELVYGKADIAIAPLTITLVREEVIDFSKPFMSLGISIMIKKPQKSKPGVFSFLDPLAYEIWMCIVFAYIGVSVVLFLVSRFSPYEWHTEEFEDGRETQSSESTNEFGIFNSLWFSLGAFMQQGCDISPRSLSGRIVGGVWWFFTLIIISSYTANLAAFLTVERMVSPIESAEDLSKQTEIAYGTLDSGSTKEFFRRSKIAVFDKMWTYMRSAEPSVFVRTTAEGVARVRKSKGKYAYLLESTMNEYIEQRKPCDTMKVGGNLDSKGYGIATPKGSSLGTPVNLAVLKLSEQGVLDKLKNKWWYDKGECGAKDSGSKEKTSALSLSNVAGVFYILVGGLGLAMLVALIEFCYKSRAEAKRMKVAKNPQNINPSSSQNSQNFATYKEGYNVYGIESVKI
Chain of Homomeric human GluA1 flip isoform (hGluA1i) (P42261 19-906 isoform P42261-2 limits assumed): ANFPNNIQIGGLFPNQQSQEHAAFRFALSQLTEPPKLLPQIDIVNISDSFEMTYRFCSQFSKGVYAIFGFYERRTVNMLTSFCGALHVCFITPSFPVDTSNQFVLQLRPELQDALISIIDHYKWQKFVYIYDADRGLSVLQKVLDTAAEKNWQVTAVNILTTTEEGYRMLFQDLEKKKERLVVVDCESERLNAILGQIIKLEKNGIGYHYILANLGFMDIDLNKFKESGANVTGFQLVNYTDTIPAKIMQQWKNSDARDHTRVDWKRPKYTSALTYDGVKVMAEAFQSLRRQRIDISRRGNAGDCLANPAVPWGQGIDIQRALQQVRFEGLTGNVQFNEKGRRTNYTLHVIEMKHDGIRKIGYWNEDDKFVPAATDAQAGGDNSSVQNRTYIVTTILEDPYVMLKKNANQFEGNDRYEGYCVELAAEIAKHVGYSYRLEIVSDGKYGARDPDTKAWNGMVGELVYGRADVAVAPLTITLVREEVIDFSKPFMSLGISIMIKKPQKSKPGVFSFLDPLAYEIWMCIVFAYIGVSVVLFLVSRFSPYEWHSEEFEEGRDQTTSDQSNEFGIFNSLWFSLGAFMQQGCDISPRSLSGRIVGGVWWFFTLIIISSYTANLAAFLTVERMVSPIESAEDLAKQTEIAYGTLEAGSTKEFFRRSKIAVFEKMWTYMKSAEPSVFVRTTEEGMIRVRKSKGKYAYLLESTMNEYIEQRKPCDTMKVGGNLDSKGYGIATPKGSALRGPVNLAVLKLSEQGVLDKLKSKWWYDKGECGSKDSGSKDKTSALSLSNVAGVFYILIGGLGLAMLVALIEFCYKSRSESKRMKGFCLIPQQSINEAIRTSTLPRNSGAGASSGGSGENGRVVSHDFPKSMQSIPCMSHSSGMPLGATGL

O=C(c1ccc(-n2nc(C(F)(F)F)c3c2CCCC3)cc1)N1CCCC1 [MDI-222, 1-[4-(1-pyrrolidinylcarbonyl)phenyl]-3-(trifluoromethyl)-4,5,6,7-tetrahydro-1H-indazole]
EC50 [1]: 7.94 µM | Max. % response [1, 33]: 76 ± 1 (4) % | Max. % response [2]: 30 ± 2 (4) % | Charge transfer, normalised to AMPA alone ([3]; 1 nM): 1.14 ± 0.05 | Deactivation, normalised to AMPA alone ([3]; 1 nM): 1.06 ± 0.04 | Desensitisation, normalised to AMPA alone ([3]; 1 nM): 0.77 ± 0.10 | Charge transfer, normalised to AMPA alone ([3]; 10 nM): 1.37 ± 0.09 | Deactivation, normalised to AMPA alone ([3]; 10 nM): 1.19 ± 0.15 | Desensitisation, normalised to AMPA alone ([3]; 10 nM): 0.81 ± 0.05 | Charge transfer, normalised to AMPA alone ([3]; 100 nM): 1.33 ± 0.12 | Deactivation, normalised to AMPA alone ([3]; 100 nM): 1.29 ± 0.17 | Desensitisation, normalised to AMPA alone ([3]; 100 nM): 0.76 ± 0.03 | Charge transfer, normalised to AMPA alone ([3]; 1 μM): 1.28 ± 0.14 | Deactivation, normalised to AMPA alone ([3]; 1 μM): 1.33 ± 0.17 | Desensitisation, normalised to AMPA alone ([3]; 1 μM): 0.72 ± 0.04 | Charge transfer, normalised to AMPA alone ([3]; 10 μM): 1.62 ± 0.15 | Deactivation, normalised to AMPA alone ([3]; 10 μM): 2.79 ± 0.43 | Desensitisation, normalised to AMPA alone ([3]; 10 μM): 0.25 ± 0.08 | increase in charge transfer (maximal potentiation) ([3]; 10 μM): 62% | minimum effective concentration, charge transfer ([3]; AMPA 30 μM): 1 nM | minimum effective concentration, desensitisation ([3]; AMPA 30 μM): 10 nM | inward current when applied in the absence of AMPA ([3]; no agonist): did not invoke an inward current | concentration at 20 min [4]: 11600 ng/g | dentate gyrus population spike amplitude [5]: 139 % of baseline | systemic exposure on Day 28 relative to Day 1, fold lower ([6]; 4-week study): ≤ 9 fold | convulsions ([6]; highest dose 1,000 mg/kg, 4-week GLP): no convulsions observed | MED, reversal of scopolamine-induced deficit ([7]; p.o.): 10 mg/kg | convulsions / tolerability [8]: did not produce convulsions | EC50 [9]: 3.98 µM | Max. % response [9, 33]: 76 ± 8 (4) % | effect on glutamate-induced currents [10]: no effects | concentration at 0.5 h [11]: ~4700 ng/g | brain drug concentration ([12]; 30 mg/kg p.o.): approximately 4.7 μg/g | CC50 lower than vehicle-treated rats ([12]; 3, 10 and 30 mg/kg p.o.): 10-15% | effect on seizure threshold ([12]; up to 30 mg/kg p.o.): did not significantly affect the seizure threshold | minimal effective dose (D2 index), acute ([13]; acute single-dose): 0.3 mg/kg | minimal effective dose, sub-chronic ([13]; sub-chronic (7-day) dosing): 0.1 mg/kg | concentration at 30 min ([14]; mean blood level): 7 ng/mL | concentration at 30 min ([14]; mean brain level): 9 ng/g | EC50 [15]: 5 µM | Max. % response [15, 33]: 123 ± 7% and 123 ± 7 (9) % | solubility [16]: poor solubility | effect on glutamate-induced currents [17]: no effects | systemic exposure on Day 28 relative to Day 1, fold lower ([18]; 4-week study): up to 6 fold | convulsions ([18]; highest dose 800 mg/kg, 4-week GLP): no convulsions observed | Cmax [19]: 13 to 17000 ng/mL | effect on glutamate-induced currents [20]: no effects | convulsions / tolerability [21]: did not produce convulsions | Cmax [22]: ~15000 ng/mL | EC50 [23]: 31.6 µM | Max. % response [23, 33]: 53 ± 3 (3) % | pregnane X receptor [24]: activation | potentiation of glutamate-evoked charge transfer (area under the curve) ([25]; 100 nM): 121 ± 7% | potentiation of glutamate-evoked charge transfer (area under the curve) ([25]; 10 μM): 702 ± 40%

CC(C)S(=O)(=O)N[C@H]1Cc2ccc(-c3ccc(F)nc3)cc2C1 [UoS12258, N-[(2S)-5-(6-fluoro-3-pyridinyl)-2,3-dihydro-1H-inden-2-yl]-2-propanesulfonamide]
brain exposure ([26]; 100 mg/kg p.o.): around 5.0 μg/g | proconvulsant effect in MEST ([26]; 100 mg/kg p.o.): comparable to that of the positive control picrotoxin | proconvulsant dose in MEST ([26]; p.o.): 10 mg/kg | MED, reversal of scopolamine-induced deficit [27]: 3 mg/kg | MED, NOR following sub-chronic dosing [28]: 0.01 mg/kg | MED, acute-dosing NOR [28]: 0.3 mg/kg | dose at which convulsions were observed [29]: 10 mg/kg | maximal potentiation in the charge transfer [30]: 310% | dose at which convulsions were observed [31]: 4 mg/kg | NOAEL at 6 weeks [32]: 2.5 mg/kg

CN1[C@@H]2C[C@@H](OC(=O)[C@H](CO)c3ccccc3)C[C@H]1[C@@H]1O[C@@H]12 [scopolamine, reference compound]
step-through latency ([7]; scopolamine 1 mg/kg i.p., vehicle 457 ± 83 s): 157 ± 46 s
